According to ChEMBL document CHEMBL1142075, “Two-year assessment of entecavir resistance in Lamivudine-refractory hepatitis B virus patients reveals different clinical outcomes depending on the resistance substitutions present” (Antimicrob Agents Chemother, 2007):

Tests used:
Hepatitis B virus [1] = test: Inhibition of HBV replication with RT A200V substitution and L180M, M204I background from Lamivudine refractory patient transfected into HepG2 cells; assay type: functional, organism-based
Summary of the method: (§1)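 HepG2 cells bulk-transfected with full-length HBV phenotyping plasmids cloned from patient isolates, then seeded into wells with compound titration. DMSO vehicle controls and cloned lab wild-type HBV run in parallel each experiment. At 5 days posttransfection, released virions stripped with Nonidet P-40, captured from medium with anti-HBV core antibody, and extracellular replicated virus quantitated. EC50 = concentration giving 50% inhibition.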

Hepatitis B virus [2] = test: Inhibition of HBV replication with RT V224A substitution and V173L, L180M, M204V background from Lamivudine refractory patient transfected into HepG2 cells; assay type: functional; summary of the method: as §1
Hepatitis B virus [3] = test: Inhibition of HBV replication with RT L80V substitution and L180M, M204V background from Lamivudine refractory patient transfected into HepG2 cells; assay type: functional, organism-based; summary of the method: as §1
Hepatitis B virus [4] = test: Inhibition of HBV replication with RT M309L substitution from Lamivudine refractory patient transfected into HepG2 cells; assay type: functional, organism-based; summary of the method: as §1
Hepatitis B virus [5] = test: Inhibition of HBV replication with RT A200V substitution and M204I background from Lamivudine refractory patient transfected into HepG2 cells; assay type: functional, organism-based; summary of the method: as §1
Hepatitis B virus [6] = test: Inhibition of HBV replication with RT Q267Stop substitution and L180M, M204V background from Lamivudine refractory patient transfected into HepG2 cells; assay type: functional; summary of the method: as §1
Hepatitis B virus [7] = test: Inhibition of HBV replication with RT D263G substitution from Lamivudine refractory patient transfected into HepG2 cells; assay type: functional, organism-based; summary of the method: as §1
Hepatitis B virus [8] = test: Inhibition of HBV replication with RT V27A substitution and L180M, M204V background from Lamivudine refractory patient transfected into HepG2 cells; assay type: functional; summary of the method: as §1
Hepatitis B virus [9] = test: Inhibition of HBV replication with RT S78T substitution from Lamivudine refractory patient transfected into HepG2 cells; assay type: functional, organism-based; summary of the method: as §1
Hepatitis B virus [10] = test: Inhibition of HBV replication with RT A200V substitution from Lamivudine refractory patient transfected into HepG2 cells; assay type: functional, organism-based; summary of the method: as §1
Hepatitis B virus [11] = test: Inhibition of HBV replication with RT G295S substitution and L80I, M204I background from Lamivudine refractory patient transfected into HepG2 cells; assay type: functional; summary of the method: as §1
Hepatitis B virus [12] = test: Inhibition of HBV replication with RT C188S substitution and L80I, L180T, M204V background from Lamivudine refractory patient transfected into HepG2 cells; assay type: functional, organism-based; summary of the method: as §1
Hepatitis B virus [13] = test: Inhibition of HBV replication with RT L80I substitution and L180M, M204I background from Lamivudine refractory patient transfected into HepG2 cells; assay type: functional, organism-based; summary of the method: as §1
Hepatitis B virus [14] = test: Inhibition of HBV replication with RT L229W substitution and L180M, M204V background from Lamivudine refractory patient transfected into HepG2 cells; assay type: functional, organism-based; summary of the method: as §1
Hepatitis B virus [15] = test: Inhibition of HBV replication with RT I53F substitution and V173F, L180M, M204V background from Lamivudine refractory patient transfected into HepG2 cells; assay type: functional, organism-based; summary of the method: as §1
Hepatitis B virus [16] = test: Inhibition of HBV replication with RT K168E substitution and M204I background from Lamivudine refractory patient transfected into HepG2 cells; assay type: functional; summary of the method: as §1
Hepatitis B virus [17] = test: Inhibition of HBV replication with RT L228P substitution and M204I background from Lamivudine refractory patient transfected into HepG2 cells; assay type: functional; summary of the method: as §1
Hepatitis B virus [18] = test: Inhibition of HBV replication with RT A181T substitution and V173L, L180M, M204V background from Lamivudine refractory patient transfected into HepG2 cells

Question: For `C=C1[C@H](CO)[C@@H](O)C[C@@H]1n1cnc2c(=O)[nH]c(N)nc21.O` [ENTECAVIR], which EC50 (Hepatitis B virus [1]) is on record?
Answer: 10.2 nM

Question: And the Inhibition (Hepatitis B virus [2])?
Answer: <10%

Question: And the EC50 (Hepatitis B virus [3])?
Answer: 11 nM

Question: And the EC50 (Hepatitis B virus [4])?
Answer: 4 nM

Question: And the EC50 (Hepatitis B virus [5])?
Answer: 33 nM

Question: And the Inhibition (Hepatitis B virus [6])?
Answer: <10%

Question: What about the EC50 (Hepatitis B virus [7]) of the same compound?
Answer: 5.8 nM

Question: What about the Inhibition (Hepatitis B virus [8]) of the same compound?
Answer: <10%

Question: And the EC50 (Hepatitis B virus [9])?
Answer: 2.4 nM

Question: And the EC50 (Hepatitis B virus [10])?
Answer: 7.6 nM

Question: And the Inhibition (Hepatitis B virus [11])?
Answer: <10%

Question: What about the EC50 (Hepatitis B virus [12]) of the same compound?
Answer: 31.2 nM

Question: What about the EC50 (Hepatitis B virus [13]) of the same compound?
Answer: 45.3 nM

Question: And the EC50 (Hepatitis B virus [14])?
Answer: 32.9 nM

Question: What about the EC50 (Hepatitis B virus [15]) of the same compound?
Answer: 22.3 nM

Question: And the Inhibition (Hepatitis B virus [16])?
Answer: <10%

Question: And the Inhibition (Hepatitis B virus [17])?
Answer: <10%

Question: And the EC50 (Hepatitis B virus [18])?
Answer: 14.2 nM
